# Reference: ChEMBL document CHEMBL1123888, “Aldosterone antagonists. 2. Synthesis and biological activities of 11,12-dehydropregnane derivatives” (J Med Chem, 1987)
# Activity calls are given as the source filed them. No cut-off for these calls is given here.
# How the values were obtained:
# [1] = target: T1, Mineralocorticoid receptor (Rattus norvegicus) (UniProt P22199); test: Antagonist activity against Mineralocorticoid receptor was determined after subcutaneous administration in Male Sprague Dawley rats; assay type: functional, organism-based
# T1 sequence (whole entry): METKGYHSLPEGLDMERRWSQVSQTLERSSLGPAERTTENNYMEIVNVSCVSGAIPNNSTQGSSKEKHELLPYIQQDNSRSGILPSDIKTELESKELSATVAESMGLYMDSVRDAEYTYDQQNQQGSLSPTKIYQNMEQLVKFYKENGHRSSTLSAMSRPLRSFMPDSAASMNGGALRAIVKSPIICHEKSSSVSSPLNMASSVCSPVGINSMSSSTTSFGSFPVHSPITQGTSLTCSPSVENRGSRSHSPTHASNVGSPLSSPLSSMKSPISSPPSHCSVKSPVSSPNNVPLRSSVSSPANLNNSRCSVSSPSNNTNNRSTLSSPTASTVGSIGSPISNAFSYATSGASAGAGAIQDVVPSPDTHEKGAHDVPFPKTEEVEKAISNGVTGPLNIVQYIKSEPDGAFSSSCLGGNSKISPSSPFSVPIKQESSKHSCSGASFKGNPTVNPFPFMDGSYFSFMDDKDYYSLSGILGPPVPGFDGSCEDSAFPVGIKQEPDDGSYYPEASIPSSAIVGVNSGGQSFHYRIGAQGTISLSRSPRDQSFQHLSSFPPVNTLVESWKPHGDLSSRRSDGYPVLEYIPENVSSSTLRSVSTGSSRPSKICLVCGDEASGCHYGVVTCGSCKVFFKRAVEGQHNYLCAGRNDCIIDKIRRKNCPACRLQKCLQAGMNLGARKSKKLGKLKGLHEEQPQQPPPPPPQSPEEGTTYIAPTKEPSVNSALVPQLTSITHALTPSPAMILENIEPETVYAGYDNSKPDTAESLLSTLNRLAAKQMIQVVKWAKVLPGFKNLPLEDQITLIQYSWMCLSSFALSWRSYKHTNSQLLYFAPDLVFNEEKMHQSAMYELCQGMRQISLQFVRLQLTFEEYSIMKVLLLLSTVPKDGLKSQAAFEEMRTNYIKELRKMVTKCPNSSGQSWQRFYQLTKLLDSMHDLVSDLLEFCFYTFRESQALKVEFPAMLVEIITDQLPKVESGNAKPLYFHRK
# How it was run: (§1)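 Male rats were bilaterally adrenalectomized (bioassay modified from Kagawa). Ald (1 µg/kg) was given sc, immediately followed by test compound in sesame oil sc or orally. Urine was collected from 2 to 6 h after steroid. Potency came from the urinary Na/K ratio of sample versus control, with 95% confidence limits.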
# [2] = target: T1, Mineralocorticoid receptor (Rattus norvegicus); test: Relative binding affinity against mineralocorticoid receptor determined in rat renal cytosol using [3]Ald as ligand
# How it was run: (§2)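 Renal cytosol came from male Sprague-Dawley rats (4-8 weeks) adrenalectomized bilaterally 1 or 2 days earlier. It was incubated with various competitor concentrations and about 1 nM [3H]Ald for 42-48 h at 0 °C or 100-120 min at 25 °C. Bound and free steroid were separated by DCC.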
# [3] = target: T1, Mineralocorticoid receptor (Rattus norvegicus); test: Antagonist activity against Mineralocorticoid receptor after po administration in Male Sprague Dawley rats; (+) =positive; assay type: functional, organism-based; conditions: filed as antagonist; how it was run: as §1
# [4] = target: T2, Progesterone receptor (Rattus norvegicus) (UniProt Q63449); test: Relative binding affinity against progesterone receptor determined in rat […] cytosol using [3H]DHT as ligand
# T2 sequence (whole entry): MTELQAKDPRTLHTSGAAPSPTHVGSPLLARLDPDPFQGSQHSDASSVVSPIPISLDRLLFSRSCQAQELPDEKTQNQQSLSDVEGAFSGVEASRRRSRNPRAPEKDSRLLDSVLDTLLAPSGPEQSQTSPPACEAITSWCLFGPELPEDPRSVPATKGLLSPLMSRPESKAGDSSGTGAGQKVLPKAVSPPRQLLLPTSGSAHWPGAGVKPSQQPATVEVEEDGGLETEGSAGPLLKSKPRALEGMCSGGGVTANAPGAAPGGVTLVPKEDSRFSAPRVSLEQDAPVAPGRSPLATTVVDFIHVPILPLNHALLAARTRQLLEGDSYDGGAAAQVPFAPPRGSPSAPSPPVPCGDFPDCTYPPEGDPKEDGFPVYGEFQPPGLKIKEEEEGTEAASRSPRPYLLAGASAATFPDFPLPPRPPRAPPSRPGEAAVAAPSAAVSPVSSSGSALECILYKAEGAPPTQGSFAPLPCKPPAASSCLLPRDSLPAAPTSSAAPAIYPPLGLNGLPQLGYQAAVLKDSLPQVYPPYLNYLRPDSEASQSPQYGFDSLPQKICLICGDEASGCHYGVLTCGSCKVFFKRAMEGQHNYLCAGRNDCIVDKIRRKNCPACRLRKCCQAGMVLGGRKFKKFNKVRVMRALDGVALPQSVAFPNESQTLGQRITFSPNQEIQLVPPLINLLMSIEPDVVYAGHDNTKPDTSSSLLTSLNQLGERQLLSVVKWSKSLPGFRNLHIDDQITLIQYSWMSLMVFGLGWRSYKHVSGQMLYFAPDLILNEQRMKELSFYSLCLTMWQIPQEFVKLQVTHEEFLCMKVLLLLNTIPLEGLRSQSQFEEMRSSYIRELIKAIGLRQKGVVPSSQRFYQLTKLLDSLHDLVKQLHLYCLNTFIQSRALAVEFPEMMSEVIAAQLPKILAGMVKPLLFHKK
# [5] = target: T1, Mineralocorticoid receptor (Rattus norvegicus); test: Relative potency compared to Aldosterone;Range is 1.2-1.6; assay type: functional
# [6] = target: T1, Mineralocorticoid receptor (Rattus norvegicus); test: Antagonist activity against Mineralocorticoid receptor after oral administration in Male Sprague Dawley rats; (-) = negative; assay type: functional, organism-based; how it was run: as §1
# [7] = target: T1, Mineralocorticoid receptor (Rattus norvegicus); test: Relative binding affinity to the rat mineralocorticoid receptor determined in rat renal cytosol using [3]Ald as ligand; how it was run: as §2
# [8] = target: T1, Mineralocorticoid receptor (Rattus norvegicus); test: Antagonist activity against Mineralocorticoid receptor after subcutaneous administration in Male Sprague Dawley rats; (-) = negative; assay type: functional, organism-based; how it was run: as §1
# [9] = target: T1, Mineralocorticoid receptor (Rattus norvegicus); test: Agonist activity against Mineralocorticoid receptor after subcutaneous administration in Male Sprague Dawley rats; (+) =positive; assay type: functional, organism-based; conditions: filed as agonist
# Rattus norvegicus = species on record: Rattus norvegicus; test: Displacement of [3H]promegestone from progestin receptor of rat uterine cytosol at 0 degree Centigrade
# How it was run: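 Uteri from estradiol-primed rats supplied the cytosol. It was incubated with various competitor concentrations and about 1 nM [3H]promegestone for 16-20 h at 0 °C. Bound and free steroid were separated by DCC. RBA (progesterone = 100%) = 100 × ratio of the 50%-inhibition concentrations of standard and competitor.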
# [10] = target: T1, Mineralocorticoid receptor (Rattus norvegicus); test: Relative potency ompared to Aldosterone;Range 4-187; assay type: functional
# [11] = target: T1, Mineralocorticoid receptor (Rattus norvegicus); test: Relative binding affinity against Mineralocorticoid receptor in Male Sprague-Dawley rats; how it was run: as §2
# [12] = target: T1, Mineralocorticoid receptor (Rattus norvegicus); test: Relative anti-mineralocorticoid potency compared to Spironolactone after oral administration; assay type: functional, organism-based; how it was run: as §1
# [13] = target: T1, Mineralocorticoid receptor (Rattus norvegicus); test: Antagonist activity against Mineralocorticoid receptor after po administration in Male Sprague Dawley rats; (-) = negative; assay type: functional, organism-based; how it was run: as §1
# [14] = target: T3, Androgen receptor (Rattus norvegicus) (UniProt P15207); test: Relative anti-androgenic activity as suppressive effect on weight increase of ventral prostate in castrated immature rats given testosterone propionate; assay type: functional; conditions: Prostate gland
# T3 sequence (whole entry): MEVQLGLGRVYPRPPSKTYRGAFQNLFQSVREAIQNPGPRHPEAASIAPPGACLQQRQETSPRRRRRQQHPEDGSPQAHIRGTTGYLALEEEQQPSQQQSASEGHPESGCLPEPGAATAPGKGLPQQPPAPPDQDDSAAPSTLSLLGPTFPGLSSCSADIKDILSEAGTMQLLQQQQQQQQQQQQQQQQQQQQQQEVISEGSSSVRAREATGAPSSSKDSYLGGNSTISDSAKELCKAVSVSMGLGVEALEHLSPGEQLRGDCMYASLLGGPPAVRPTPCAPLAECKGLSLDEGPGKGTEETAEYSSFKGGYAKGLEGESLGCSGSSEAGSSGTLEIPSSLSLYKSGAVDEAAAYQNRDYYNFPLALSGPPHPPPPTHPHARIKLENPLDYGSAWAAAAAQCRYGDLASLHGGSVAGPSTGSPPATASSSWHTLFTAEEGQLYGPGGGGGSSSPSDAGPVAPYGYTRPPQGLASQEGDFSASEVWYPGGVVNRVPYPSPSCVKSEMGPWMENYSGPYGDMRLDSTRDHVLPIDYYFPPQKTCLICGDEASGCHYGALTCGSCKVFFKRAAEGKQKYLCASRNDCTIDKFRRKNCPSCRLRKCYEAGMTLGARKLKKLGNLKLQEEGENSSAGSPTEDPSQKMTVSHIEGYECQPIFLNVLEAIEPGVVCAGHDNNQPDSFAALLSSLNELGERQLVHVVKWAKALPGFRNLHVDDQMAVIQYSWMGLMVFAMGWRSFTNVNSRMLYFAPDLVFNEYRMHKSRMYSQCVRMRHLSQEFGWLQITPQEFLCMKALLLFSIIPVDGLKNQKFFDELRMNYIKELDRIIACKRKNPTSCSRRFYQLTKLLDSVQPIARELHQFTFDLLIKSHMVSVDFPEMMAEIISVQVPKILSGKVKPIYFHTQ
# How it was run: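 Male Sprague-Dawley rats (3 weeks old) were castrated 3 days earlier. […] Suppression of accessory sex organ weight gain gave relative antiandrogenic activity.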
# [15] = target: T1, Mineralocorticoid receptor (Rattus norvegicus); test: Antagonist activity against Mineralocorticoid receptor after subcutaneous administration in Male Sprague Dawley rats; (+) =positive; assay type: functional, organism-based; conditions: filed as antagonist; how it was run: as §1
# [16] = target: T1, Mineralocorticoid receptor (Rattus norvegicus); test: In vivo relative Mineralocorticoid activity in Male Sprague-Dawley rats; assay type: functional, organism-based
# [17] = target: T1, Mineralocorticoid receptor (Rattus norvegicus); test: Relative potency compared to Aldosterone;Range is 72-216; assay type: functional
# [18] = target: T1, Mineralocorticoid receptor (Rattus norvegicus); test: Agonist activity against Mineralocorticoid receptor was determined after subcutaneous administration in Male Sprague Dawley rats; (+) =positive; assay type: functional, organism-based; conditions: filed as agonist
# [19] = target: T1, Mineralocorticoid receptor (Rattus norvegicus); test: Relative potency compared to Aldosterone;Range is 53-97; assay type: functional
# [20] = target: T2, Progesterone receptor (Rattus norvegicus); test: Relative binding affinity against progesterone receptor in […]
# [21] = target: T2, Progesterone receptor (Rattus norvegicus); test: In vivo relative Progestational activity in Male Sprague-Dawley rats was determined.; assay type: functional, organism-based
# [22] = target: T1, Mineralocorticoid receptor (Rattus norvegicus); test: Relative binding affinity against Mineralocorticoid Receptor in Male Sprague-Dawley rats
# How it was run: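 Renal cytosol from male Sprague-Dawley rats (4-8 weeks) adrenalectomized bilaterally 1 or 2 days earlier. Incubated with various competitor concentrations and about 1 nM [3H]aldosterone, for 42-48 h at 0 °C or 100-120 min at 25 °C. Charcoal (DCC) separation of bound and free.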
# [23] = target: T1, Mineralocorticoid receptor (Rattus norvegicus); test: Relative potency compared to Aldosterone;Range 14-224; assay type: functional
compound,measurement,setting,value
CC12C=CC(=O)C=C1C1CC1C1C2C=CC2(C)C1C1CC1[C@@]21CCC(=O)O1 (some centres undefined),Activity,[1],inactive
same,RBA,[2],250%
same,Activity,[3],Antagonist
same,RBA,[4],150%
same,Relative potency,[5],1.2
same,Activity,[6],inactive
same,RBA,[7],480%
CC12C=CC(=O)C=C1C1CC1C1C2C=CC2(C)C1CC[C@@]21CCC(=O)O1 (some centres undefined),Activity,[8],inactive
same,Activity,[9],Agonist
same,RBA,[2],320%
same,RBA,Rattus norvegicus,11%
same,Relative potency,[10],4
same,RBA,[7],300%
C[C@]12CCC(=O)C=C1CC[C@@H]1[C@@H]2[C@H]2C[C@]3(CO2)[C@@H](C(=O)CO)CC[C@@H]13,relative binding affinity (RBA),[11],50
CC12CCC(=O)C=C1C=CC1C2C=CC2(C)C1CC[C@@]21CCC(=O)O1 (some centres undefined),Relative potency,[12],2
same,RBA,[2],70%
same,Activity,[13],inactive
same,RBA,Rattus norvegicus,4.7%
same,Activity,[14],1
same,Activity,[15],Antagonist
same,Activity,[6],inactive
same,RBA,[7],64%
CC12CCC(=O)C=C1CCC1C2C=CC2(C)C(C(=O)CO)CCC12 (centres undefined),Relative activity,[16],1
same,relative binding affinity (RBA),[11],150
CC12C=CC(=O)C=C1C=CC1C2C=CC2(C)C1C1CC1[C@@]21CCC(=O)O1 (some centres undefined),Activity,[1],inactive
same,Relative potency,[17],72
same,RBA,[2],160%
same,RBA,[4],19%
same,Activity,[18],Agonist
same,RBA,[7],200%
CC(=O)S[C@@H]1CC2=CC(=O)CCC2(C)C2C=CC3(C)C(CC[C@@]34CCC(=O)O4)C21 (some centres undefined),Activity,[8],inactive
same,Relative potency,[19],53
same,Activity,[9],Agonist
same,RBA,[2],43%
same,RBA,[4],14%
same,RBA,[7],169%
CC(=O)[C@H]1CC[C@H]2[C@@H]3CCC4=CC(=O)CC[C@@H]4[C@H]3CC[C@]12C,relative binding affinity (RBA),[20],650
same,Relative activity,[21],10.7
C[C@]12C[C@H](O)[C@H]3[C@@H](CCC4=CC(=O)CC[C@@]43C)[C@@H]1CC[C@@H]2C(=O)CO,Relative activity,[16],0.14
same,RBA,[22],14%
CC(=O)[C@H]1CC[C@H]2[C@@H]3CCC4=CC(=O)CC[C@]4(C)[C@H]3CC[C@]12C,RBA,[20],100%
same,Relative activity,[21],1
C[C@]12CC[C@@H]3C4CCC(=O)C=C4CC[C@H]3[C@@H]1CC[C@@H]2C(=O)CO (some centres undefined),Relative activity,[16],1.5
same,relative binding affinity (RBA),[11],170
CC(=O)[C@H]1CC[C@H]2[C@@H]3CCC4=CC(=O)CC[C@]4(C)[C@H]3C=C[C@]12C,relative binding affinity (RBA),[20],220
same,Relative activity,[21],3
C[C@]12CC[C@H]3[C@@H](CCC4=CC(=O)CC[C@@]43C)[C@@H]1CC[C@@H]2C(=O)CO,Relative activity,[16],1
same,RBA,[22],58%
CC12CCC(=O)C=C1C1CC1C1C2C=CC2(C)C1CC[C@@]21CCC(=O)O1 (some centres undefined),Activity,[1],inactive
same,RBA,[2],580%
same,RBA,Rattus norvegicus,56%
same,Activity,[18],Agonist
same,Relative potency,[23],14
same,RBA,[7],30%
